Read-outs that look alike come from different tables or passages of the source. Marks after values point to notes of the source that are not given here.
Tests used:
[1] = format: in vivo, human; conditions: for AUC0–96h, geometric mean (CV%) / AUC0–48h, geometric mean (CV%) / t 1/2, geometric mean (CV%) / t max,1, median (range): plasma, raloxifene 60 mg oral
Outline: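 Open-label fixed-sequence crossover in 16 healthy adults (8 male, 8 female), arms ≥7 days apart, fasted from midnight. Oral 60 mg test compound tablet with 240 mL water at 50°C (baseline) or brewed green tea. Acute: tea (one bag, 240 mL water, 80°C, 3 min, cooled to 50°C) given with dose, then at 4 and 8 h. Chronic: tea three times daily for 4 days, then day 5 as acute.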

[2] = Follow-up exploratory clinical study: plasma pharmacokinetics; format: in vivo, human; conditions: follow-up study; for AUC0–48h green tea/baseline ratio (90% CI) / Cmax,1 green tea/baseline ratio (90% CI): acute green tea vs baseline; for AUC0–48h, geometric mean (CV%) / t max,1, median (range) / Cmax: plasma; for Cmax: read-out: Cmax,1, geometric mean (CV%)
Outline: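 Six healthy adults (3 male, 3 female) in sequential arms ≥7 days apart: oral test compound with water, then with acute brewed green tea, then tea alone. Plasma sampled 0–48 h at the main-study times. Analysed by UHPLC–MS/MS for parent and glucuronides. […] Green tea/baseline ratios on log-transformed data, paired two-tailed t-test.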

[3] = 16 healthy adults, baseline (water)

Metabolite‐to‐parent AUC0–96h ratio, geometric mean (CV%) ([1]; acute green tea)	AUC0–48h green tea/baseline ratio (90% CI) ([1]; acute green tea vs baseline)	AUC0–96h green tea/baseline ratio (90% CI) ([1]; acute green tea vs baseline)	Cmax,1 green tea/baseline ratio (90% CI) ([1]; acute green tea vs baseline)	t 1/2 green tea/baseline ratio (90% CI) ([1]; acute green tea vs baseline)	Metabolite‐to‐parent AUC0–96h ratio, geometric mean (CV%) ([1]; baseline (water))	Metabolite‐to‐parent AUC0–96h ratio, geometric mean (CV%) ([1]; chronic green tea)	AUC0–48h green tea/baseline ratio (90% CI) ([1]; chronic green tea vs baseline)	AUC0–96h green tea/baseline ratio (90% CI) ([1]; chronic green tea vs baseline)	Cmax,1 green tea/baseline ratio (90% CI) ([1]; chronic green tea vs baseline)	t 1/2 green tea/baseline ratio (90% CI) ([1]; chronic green tea vs baseline)	AUC0–96h, geometric mean (CV%) [1, 3]	AUC0–48h, geometric mean (CV%) ([1]; acute green tea)	AUC0–96h, geometric mean (CV%) ([1]; acute green tea)	t 1/2, geometric mean (CV%) ([1]; acute green tea)	t max,1, median (range) ([1]; acute green tea)	AUC0–48h, geometric mean (CV%) ([1]; baseline (water))	t 1/2, geometric mean (CV%) ([1]; baseline (water))	t max,1, median (range) ([1]; baseline (water))	AUC0–48h, geometric mean (CV%) ([1]; chronic green tea)	Structure (SMILES)	further results
161 (36)	0.54 (0.43–0.68)	0.57 (0.45–0.73)	0.42 (0.31–0.57)	0.91 (0.72–1.16)	160 (34)	159 (34)	0.57 (0.43–0.76)	0.65 (0.51–0.82)	0.46 (0.31–0.70)	0.92 (0.72–1.18)	2350 (45) nM‐h	1080 (55) nM‐h	1350 (69)** nM‐h	15.9 (66) h	1.5 (0.5–6) h	1990 (48) nM‐h	17.0 (57)^b h	1.25 (0.25–4) h	1134 (56) nM‐h	O=C(c1ccc(OCCN2CCCCC2)cc1)c1c(-c2ccc(O[C@@H]3O[C@H](C(=O)O)[C@@H](O)[C@H](O)[C@H]3O)cc2)sc2cc(O)ccc12 [Raloxifene 4′‐glucuronide, raloxifene 4′‐glucuronide]	AUC0–96h, geometric mean (CV%) ([1]; chronic green tea): 1520 (76)* nM‐h; t 1/2, geometric mean (CV%) ([1]; chronic green tea): 15.6 (48)^b h; t max,1, median (range) ([1]; chronic green tea): 1.25 (0.5–3) h; Metabolite‐to‐parent AUC0–48h ratio, geometric mean (CV%) ([2]; acute green tea): 184 (25); AUC0–48h green tea/baseline ratio (90% CI) [2]: 0.93 (0.81–1.06); Cmax,1 green tea/baseline ratio (90% CI) [2]: 0.79 (0.68–0.93); Metabolite‐to‐parent AUC0–48h ratio, geometric mean (CV%) ([2]; baseline): 179 (23); AUC0–48h, geometric mean (CV%) ([2]; acute green tea): 1368 (50) ^* nM‐h; t max,1, median (range) ([2]; acute green tea): 1 (0.5–1) h; t max,1, median (range) ([2]; baseline): 1.25 (1–3) h; AUC0–48h, geometric mean (CV%) ([2]; six healthy adults, baseline): 1473 (50) nM‐h; Cmax ([2]; acute green tea): 75 nM; Cmax ([2]; baseline): 94.4 nM
39 (43)	0.57 (0.45–0.74)	0.60 (0.47–0.77)	0.38 (0.23–0.63)	1.08 (0.90–1.31)	37 (45)	37 (44)	0.59 (0.43–0.79)	0.67 (0.53–0.86)	0.50 (0.35–0.73)	0.92 (0.76–1.12)	535 (48) nM‐h	255 (68) nM‐h	324 (79)* nM‐h	20.5 (36)^b h	1.5 (0.5–4) h	444 (56) nM‐h	18.9 (40)^b h	1.5 (1–4) h	261 (57) nM‐h	O=C(c1ccc(OCCN2CCCCC2)cc1)c1c(-c2ccc(O)cc2)sc2cc(O[C@@H]3O[C@H](C(=O)O)[C@@H](O)[C@H](O)[C@H]3O)ccc12 [Raloxifene 6‐glucuronide, raloxifene 6‐glucuronide]	AUC0–96h, geometric mean (CV%) ([1]; chronic green tea): 360 (78) nM‐h; t 1/2, geometric mean (CV%) ([1]; chronic green tea): 17.8 (46)^c h; t max,1, median (range) ([1]; chronic green tea): 1.5 (1–6) h; Metabolite‐to‐parent AUC0–48h ratio, geometric mean (CV%) ([2]; acute green tea): 22 (50); AUC0–48h green tea/baseline ratio (90% CI) [2]: 0.88 (0.73–1.06); Cmax,1 green tea/baseline ratio (90% CI) [2]: 0.73 (0.60–0.88); Metabolite‐to‐parent AUC0–48h ratio, geometric mean (CV%) ([2]; baseline): 23 (47); AUC0–48h, geometric mean (CV%) ([2]; acute green tea): 166 (61) nM‐h; t max,1, median (range) ([2]; acute green tea): 1 (1–3) h; t max,1, median (range) ([2]; baseline): 1.25 (1–3) h; AUC0–48h, geometric mean (CV%) ([2]; six healthy adults, baseline): 189 (46) nM‐h; Cmax ([2]; acute green tea): 6.85 nM; Cmax ([2]; baseline): 9.39 nM

Source: paper PMC10582660 (Clinical and Translational Science, 2023)
